The record followed here is publication PMC8039535 (Molecular Therapy. Nucleic Acids, 2021).

Each structure is given as a SMILES string.

Data set [1] in a line: Steroid pharmacokinetics after i.v. or s.c. administration. The settings on record: CD1, mouse, plasma, iv. The format is in vivo, CD1 mice. Summed up:
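CD1 mice (n = 4) received steroid i.v. or s.c. intrascapularly. Parent steroid was given in 0.6% ethanol in PBS; ester prodrugs were given within hFGF21 mRNA MC3 LNPs. Serial saphenous blood was drawn, with a terminal sample at 24 h. Parent steroid in plasma was quantified by UPLC–triple quadrupole MS.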

Data set [2] relates to hFGF21 protein. The format is in vivo. As to conditions: prodrug incorporated into the MC3 LNP, s.c., 0.3 mg/kg mRNA, CD1 mice. Summed up: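 CD1 mice (n = 5) under light isoflurane received hFGF21 mRNA in MC3 LNPs (0.3 mg/kg mRNA) s.c. intrascapularly at 5 mL/kg. LNPs were with or without steroid ester prodrug at a prodrug steroid/mRNA weight ratio of 1:1. Saphenous blood was taken at 2, 5, 8 and 24 h. Plasma (3,000 × g, 10 min, 4°C) hFGF21 was measured by multiplex Luminex. AUC2–24 h was reported as a geometric mean.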

For the compound `CCCC1O[C@@H]2C[C@H]3[C@@H]4CCC5=CC(=O)C=C[C@]5(C)[C@H]4[C@@H](O)C[C@]3(C)[C@]2(C(=O)CO)O1` (stereo partly drawn) [Budesonide parent, budesonide], in data set [1], the clearance was determined as 121 mL/min/kg. Besides, the half-life (in general, the time in which the quantity being followed falls by half) in data set [1] (Half-life in plasma, i.v. administration, CD1 mice) was approximately 40 min. With `CCCCCCCCCCCCCC(=O)OCC(=O)[C@@]12O[C@H](CCC)O[C@@H]1C[C@H]1[C@@H]3C[C@H](F)C4=CC(=O)CC[C@]4(C)[C@@]3(F)[C@@H](O)C[C@@]12C` [Rofleponide-C14], the “Fold increase of hFGF21 AUC2–24 h versus MC3 LNP without steroid” value in data set [2] is given as 3.8 fold.
